In ChEMBL document CHEMBL3525918, “Utility of drug depletion-time profiles in isolated hepatocytes for accessing hepatic uptake clearance: identifying rate-limiting steps and role of passive processes” (Drug Metab Dispos, 2012):

Assays:
[1] = Drug metabolism in Sprague-Dawley rat hepatocytes assessed per 10^6 cells at 0.1 to 10 uM up to 90 mins by media-loss method; format: ADME, cell-based, Hepatocyte
Method in brief: (§1)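 Freshly isolated rat hepatocytes (collagenase perfusion, >85% viable, three preparations), incubated with drug at final 0.1–10 µM at 37°C, 0.1–1 x 10^6 cells/mL, 0.5% methanol, alongside the whole-matrix assay. At time points up to 90 min the incubation was centrifuged 30 sec at 7000g, and the supernatant medium was snap-frozen and analysed by LC-MS/MS. Loss of drug from the medium was fitted mono- or biexponentially.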

[2] = Drug metabolism in Sprague-Dawley rat hepatocytes assessed per 10^6 cells at 0.1 to 10 uM up to 90 mins by conventional assay; format: ADME, cell-based, Hepatocyte
Method in brief: (§2)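 Fresh rat hepatocytes from collagenase perfusion (viability >85%), three independent preparations. Drug at final 0.1–10 µM in Williams' medium E, 0.5% methanol, preincubated 5 min at 37°C, then mixed with hepatocytes (final 0.1–1 x 10^6 cells/mL) and shaken at 37°C. Ten time points up to 90 min, terminated by snap-freezing the whole cell-plus-medium matrix. LC-MS/MS quantitation; mono- or biexponential depletion fit gives kdep.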

[3] = (§3) Apparent intrinsic clearance in Sprague-Dawley rat hepatocytes assessed per 10^6 cells at 0.1 to 10 uM up to 90 mins by media-loss method; format: ADME, cell-based, Hepatocyte; conditions: Sprague-Dawley, read-out: CLH(app); method in brief: as §1
[4] = Apparent intrinsic clearance in Sprague-Dawley rat hepatocytes assessed per 10^6 cells at 0.1 to 10 uM up to 90 mins by conventional assay; format: ADME, cell-based, Hepatocyte; conditions: read-out: CLH(app); method in brief: as §2
[5] = test system: Hepatocyte; assay: as §3; format: ADME, cell-based; conditions: 1.5 h, 10 µM; method in brief: as §1

Row | Structure (SMILES) | Km at 1.5 h, up to 10 µM [1] | Km at 1.5 h, up to 10 µM [2] | hepatocyte CLint at up to 10 µM [3] | hepatocyte CLint at up to 10 µM [4] | CLH(app) [5]
1 | CC(C)c1c(C(=O)Nc2ccccc2)c(-c2ccccc2)c(-c2ccc(F)cc2)n1CC[C@@H](O)C[C@@H](O)CC(=O)O [ATORVASTATIN] | 0.43 µM | 1.3 µM | – | – | –
2 | CC[C@H]1OC(=O)[C@H](C)[C@@H](O[C@H]2C[C@@](C)(OC)[C@@H](O)[C@H](C)O2)[C@H](C)[C@@H](O[C@@H]2O[C@H](C)C[C@H](N(C)C)[C@H]2O)[C@](C)(OC)C[C@@H](C)C(=O)[C@H](C)[C@@H](O)[C@]1(C)O [CLARITHROMYCIN] | – | – | 68 µL/min/1e6 cells | 46 µL/min/1e6 cells | –
3 | CC[C@H]1OC(=O)[C@H](C)[C@@H](O[C@H]2C[C@@](C)(OC)[C@@H](O)[C@H](C)O2)[C@H](C)[C@@H](O[C@@H]2O[C@H](C)C[C@H](N(C)C)[C@H]2O)[C@](C)(O)C[C@@H](C)C(=O)[C@H](C)[C@@H](O)[C@]1(C)O [ERYTHROMYCIN] | 5.5 µM | 3.5 µM | 35 µL/min/1e6 cells | 26 µL/min/1e6 cells | –
4 | CC(C)(C(=O)O)c1ccc(C(O)CCCN2CCC(C(O)(c3ccccc3)c3ccccc3)CC2)cc1 (stereo unspecified) [FEXOFENADINE] | – | 4.7 µM | – | – | –
5 | O=C(O)C[C@H](O)C[C@H](O)/C=C/c1c(C2CC2)nc2ccccc2c1-c1ccc(F)cc1 [PITAVASTATIN] | 13 µM | – | – | 7.1 µL/min/1e6 cells | 1705 uL/min/10^6cells
6 | CCOc1cc(CC(=O)N[C@@H](CC(C)C)c2ccccc2N2CCCCC2)ccc1C(=O)O [REPAGLINIDE] | – | – | 49.3 µL/min/1e6 cells | 49.9 µL/min/1e6 cells | –
7 | CC(C)c1nc(N(C)S(C)(=O)=O)nc(-c2ccc(F)cc2)c1/C=C/[C@@H](O)C[C@@H](O)CC(=O)O [ROSUVASTATIN] | – | – | 1660 µL/min/1e6 cells | 3.3 µL/min/1e6 cells | –
